Columns and labels:
[1] = test system: pYStat3; experiment: Immunoblotting of pStat3 in treated U251MG cells; assay type: cell-based, human; conditions: 5 μM, glioma cells, immunoblotting
Outline: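 Whole-cell lysates from U251MG cells given test compound at 5 μM for 0–24 h, or at 0–5 μM for 2 h. Immunoblotted for pY705Stat3 and total Stat3, with GAPDH as loading reference.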

[2] = test system: Stat3; experiment: Stat3 DNA-binding activity/EMSA of nuclear extracts from treated glioma cells; assay type: cell-based, human; conditions: 5 μM, glioma cells, EMSA
[3] = biological target: Stat3:Stat3 (Mus musculus, UniProt P42227); experiment: Cell-free EMSA, nuclear extracts pre-incubated with compound, hSIE probe; assay type: biochemical; conditions: 5 μM, 30 min pre-incubation, NIH3T3/v-Src nuclear extracts
Stat3:Stat3, sequence (P42227 2-770 limits assumed): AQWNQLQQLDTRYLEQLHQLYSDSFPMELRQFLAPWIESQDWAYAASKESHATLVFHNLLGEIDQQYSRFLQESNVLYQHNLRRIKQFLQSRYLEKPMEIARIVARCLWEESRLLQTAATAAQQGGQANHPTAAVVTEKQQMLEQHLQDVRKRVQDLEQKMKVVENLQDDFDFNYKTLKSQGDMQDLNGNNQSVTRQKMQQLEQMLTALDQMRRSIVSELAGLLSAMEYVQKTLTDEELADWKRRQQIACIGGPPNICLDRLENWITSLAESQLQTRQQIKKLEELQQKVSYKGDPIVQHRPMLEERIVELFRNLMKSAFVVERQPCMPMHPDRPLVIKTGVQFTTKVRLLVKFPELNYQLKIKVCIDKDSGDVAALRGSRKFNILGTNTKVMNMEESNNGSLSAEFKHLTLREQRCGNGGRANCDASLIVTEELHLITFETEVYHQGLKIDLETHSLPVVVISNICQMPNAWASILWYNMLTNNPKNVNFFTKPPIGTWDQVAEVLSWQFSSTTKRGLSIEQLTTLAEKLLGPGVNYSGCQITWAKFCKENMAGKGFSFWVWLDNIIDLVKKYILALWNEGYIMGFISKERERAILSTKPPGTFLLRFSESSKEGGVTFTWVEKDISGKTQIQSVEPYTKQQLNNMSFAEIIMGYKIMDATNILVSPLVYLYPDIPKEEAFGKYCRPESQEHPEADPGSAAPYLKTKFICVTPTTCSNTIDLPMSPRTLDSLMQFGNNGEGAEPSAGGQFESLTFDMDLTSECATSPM

[4] = biological target: T1, Stat1:Stat1 (Mus musculus, UniProt P42225); experiment: Cell-free EMSA, EGF-stimulated NIH3T3/hEGFR nuclear extracts; assay type: biochemical; conditions: 5 μM, 30 min pre-incubation
T1 sequence (P42225 2-749 limits assumed): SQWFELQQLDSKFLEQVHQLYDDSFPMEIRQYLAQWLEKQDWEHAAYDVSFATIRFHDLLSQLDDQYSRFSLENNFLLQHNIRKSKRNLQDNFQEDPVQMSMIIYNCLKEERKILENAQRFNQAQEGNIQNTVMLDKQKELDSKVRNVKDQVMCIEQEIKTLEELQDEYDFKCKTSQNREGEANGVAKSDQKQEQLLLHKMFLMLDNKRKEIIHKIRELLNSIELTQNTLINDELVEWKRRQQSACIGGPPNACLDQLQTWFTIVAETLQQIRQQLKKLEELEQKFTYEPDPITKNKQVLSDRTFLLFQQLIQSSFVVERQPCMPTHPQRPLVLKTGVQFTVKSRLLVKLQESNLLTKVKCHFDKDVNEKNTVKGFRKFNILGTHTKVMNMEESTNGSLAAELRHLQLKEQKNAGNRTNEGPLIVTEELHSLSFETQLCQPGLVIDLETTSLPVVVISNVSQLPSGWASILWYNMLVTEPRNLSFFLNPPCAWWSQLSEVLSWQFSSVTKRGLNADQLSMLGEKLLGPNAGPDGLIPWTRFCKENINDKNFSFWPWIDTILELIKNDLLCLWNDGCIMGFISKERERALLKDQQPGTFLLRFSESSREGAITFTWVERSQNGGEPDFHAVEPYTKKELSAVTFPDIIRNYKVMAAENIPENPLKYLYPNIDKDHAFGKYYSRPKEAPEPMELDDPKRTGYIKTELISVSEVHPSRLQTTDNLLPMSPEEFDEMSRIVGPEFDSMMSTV
Outline: (§1)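 Nuclear extracts from EGF-stimulated NIH3T3/hEGFR fibroblasts, containing active Stat1, Stat3 and Stat5, preincubated with 5 μM test compound for 30 min at room temperature. Then incubated 30 min with 32P-labelled probe before EMSA: hSIE (Stat1/Stat3 binding) or MGFe (bovine β-casein element; Stat1/Stat5 binding). STAT:DNA bands quantified as percent of control.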

[5] = test system: Stat5:Stat5; experiment: Cell-free EMSA, EGF-stimulated NIH3T3/hEGFR nuclear extracts, MGFe probe; assay type: biochemical, mouse; conditions: 5 μM, 30 min pre-incubation
Outline: as §1

[6] = test system: G10 cells; experiment: Growth of glioma patient-derived xenograft cells in vitro; assay type: cell-based; conditions: Homo sapiens, read-out: inhibitory activity against growth of G10 cells
[7] = test system: G22 cells; experiment: as above; assay type: cell-based; conditions: Homo sapiens, read-out: inhibitory activity against growth of G22 cells
[8] = test system: G12 cells; experiment: as above; assay type: cell-based; conditions: Homo sapiens, read-out: inhibitory activity against G12 cell growth
[9] = test system: U251MG subcutaneous tumor xenografts; experiment: Subcutaneous glioma xenograft tumor growth; assay type: in vivo, mouse; conditions: 2 mg/kg, oral gavage, 33 days
Outline: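 Female athymic nude mice, 4 weeks old, injected subcutaneously in the left flank with 7.3 ×10^6 U251MG cells in PBS/matrigel. At 20 days (tumours 170–250 mm3), mice grouped by matched mean tumour size. Dosed 2 mg/kg by oral gavage in 1% DMSO vehicle, three times weekly, for 33 days. Caliper volumes (V = 0.52 × a2 × b) and body weights recorded; paired t test against vehicle.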

[10] = Body weights and signs of toxicity in tumor-bearing mice; assay type: in vivo; conditions: 2 mg/kg, oral gavage, 33 days
[11] = test system: pStat3; experiment: Immunoblots of tumor tissue lysates from treated mice; assay type: in vivo, mouse; conditions: four-to-five cases out of six
Outline: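 After oral dosing, lysates of residual subcutaneous U251MG tumour tissue from treated and 1% DMSO vehicle mice. Immunoblotted for pStat3 and Stat3, with GAPDH as loading reference.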

[12] = test system: U251MG cells; experiment: Colony survival assay; assay type: cell-based, human; conditions: 1 μM, treated once
Outline: (§2)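 Cells seeded as single cells at 250 per well and treated once the next day with test compound (0–5 μM) for 72 h. Grown until large colonies were visible: 1 week for NIH3T3, 2 weeks for U251MG. Colonies stained with crystal violet for 4 h and counted.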

[13] = test system: NIH3T3 cells; experiment: Colony survival assay; assay type: cell-based, mouse; conditions: 2.5 μM or less
Outline: as §2

[14] = test system: U251MG cells; experiment: BrdU incorporation assay; assay type: cell-based, human; conditions: 5 μM, at 24 h
Outline: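 U251MG cells on glass coverslips exposed to DMSO or 5 μM test compound for 3–24 h. BrdU (10 micromolar) added for the final 2 h. Fixed in 4% paraformaldehyde for 10 min, stained with anti-BrdU antibody and counterstained with DAPI. Imaged by fluorescence microscopy, and cells counted.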

[15] = test system: U251MG cells; experiment: Scratch assay for migration; assay type: cell-based, human; conditions: 5 μM, 19-h treatment
Outline: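 Sub-confluent U251MG monolayers wounded with pipette tips and treated once with test compound (0–5 μM) or DMSO vehicle. Cells allowed to migrate into the denuded area over 19 h, then imaged by microscopy at 10×.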

[16] = test system: U251MG cells; experiment: Immunofluorescence staining/confocal microscopy of mitosis; assay type: cell-based, human; conditions: 15 h treatment
Outline: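 U251MG cells on coverslips synchronised by double thymidine block (2 mM) and released for 9 h. Then given DMSO, 100 nM paclitaxel or 8 μM test compound for 15 h. Fixed in 4% paraformaldehyde, permeabilised with 0.1% digitonin and blocked in 0.2% BSA. Stained with anti-β-tubulin (1:350) and anti-MAP1B (1:300) for 1 h at room temperature, then fluorescent secondaries and DAPI; confocal imaging.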

[17] = test system: G22 cells; experiment: 3D spheroid assay; assay type: cell-based, human; conditions: 5 μM, treated once
[18] = test system: pStat3; experiment: Immunoblotting of pStat3 in patient-derived xenograft cells; assay type: cell-based, human; conditions: 5 μM, 3 h
Outline: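 Glioma patient-derived xenograft G22 cells (DMEM, 5–10% heat-inactivated FBS) given 5 μM test compound for 0–24 h. Whole-cell lysates immunoblotted for pStat3 and Stat3, with GAPDH as loading reference.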

[19] = test system: pStat1; experiment: Immunoblotting, EGF-stimulated NIH3T3/hEGFR fibroblasts; assay type: cell-based, mouse; conditions: 5 μM pre-treatment
Outline: (§3)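 NIH3T3/hEGFR fibroblasts pretreated with or without 5 μM test compound for 3 h, then stimulated with 1 μg/ml EGF for 12 min. Whole-cell lysates, equal total protein, immunoblotted for pStat1/Stat1, pStat5/Stat5 and pErk1/2/Erk1/2.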

[20] = test system: pStat5; experiment: as above; assay type: cell-based, mouse; conditions: 5 μM pre-treatment
Outline: as §3

[21] = test system: pErk1/2MAPK; experiment: as above; assay type: cell-based, mouse; conditions: 5 μM pre-treatment
Outline: as §3

[22] = test system: pS-Akt; experiment: Immunoblotting, U251MG glioma cells; assay type: cell-based, human; conditions: 5 μM
Outline: (§4)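 U251MG cells given 5 μM test compound for 0–24 h. Whole-cell lysates of equal total protein immunoblotted for pErk1/2, Erk1/2, pS-Akt, Akt, pJAK2, JAK2, SOCS3 and PTP1B, with β-actin or GAPDH as loading reference.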

[23] = test system: pErk1/2MAPK; experiment: Immunoblotting, U251MG glioma cells; assay type: cell-based, human; conditions: 5 μM
Outline: as §4

[24] = test system: suppressors of cytokine signaling (SOCS)3; experiment: Immunoblotting, U251MG glioma cells; assay type: cell-based, human; conditions: 5 μM
Outline: as §4

[25] = test system: protein tyrosine phosphatase (PTP)1B; experiment: Immunoblotting, U251MG glioma cells; assay type: cell-based, human; conditions: 5 μM
Outline: as §4

[26] = test system: pJAK2; experiment: Immunoblotting, U251MG glioma cells; assay type: cell-based, human; conditions: 5 μM
Outline: as §4

[27] = test system: c-Myc, Bcl-2, Mcl-1 and Bcl-xL expression; experiment: Immunoblots of Stat3-regulated gene products in U251MG cells; assay type: cell-based, human; conditions: 5 μM
Outline: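 Whole-cell lysates prepared from U251MG cells given 5 μM test compound for 0–24 h, with 0.025% DMSO as control. Immunoblotted for c-Myc, Bcl-2, Bcl-xL, Mcl-1, pStat3 and Stat3, with GAPDH as loading reference.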

Compound: C/C=C(\C)C(=O)O[C@H]1C[C@@H](C)[C@]2(O)CC[C@](C)(/C=C3/OC(=O)C(COC(C)=O)=C31)O2 [Compound 6]
- effect on pStat3 in treated tumor cells [1]: strongly inhibited
- effect on Stat3 DNA-binding activity in treated tumor cells [2]: strongly inhibited
- Stat3:Stat3/DNA-binding activity (complexation), cell-free EMSA [3]: diminished
- effect on Stat1:Stat1 activity, cell-free EMSA [4]: weak effects
- effect on Stat5:Stat5 activity, cell-free EMSA [5]: weak effects
- inhibition at 5 µM [6]: 45 to 60%
- inhibition at 5 µM [7]: 45 to 60%
- inhibition at 5 µM [8]: 25 to 35%
- growth of subcutaneous U251MG xenografts [9]: inhibited growth
- body weights or obvious signs of toxicity [10]: No significant changes
- pStat3 and Stat3 levels in residual tumor tissues [11]: lower
- U251MG colony formation [12]: completely inhibited
- effects on NIH3T3 colony numbers [13]: moderate or none
- cell proliferation measured by BrdU incorporation [14]: significantly impaired
- migration into the denuded area [15]: slowed migration
- chromatid structures and sister-chromatids segregation (mitosis) [16]: caused defects
- 3D spheroid growth [17]: decreased 3D spheroid growth
- effect on Phospho-Stat3 in G22 cells [18]: strongly inhibited
- effect on EGF-stimulated pStat1 levels [19]: no effect
- effect on EGF-stimulated pStat5 levels [20]: no effect
- effect on EGF-stimulated pErk1/2MAPK levels [21]: no effect
- effect on pS-Akt levels [22]: no effects
- effect on pErk1/2MAPK levels [23]: no effects
- effect on SOCS3 levels [24]: no effects
- effect on PTP1B levels [25]: no effects
- effect on pJAK2 [26]: apparent moderate increase
- c-Myc, Bcl-2, Mcl-1 and Bcl-xL expression [27]: down regulated

Source: article PMC4834983 (Journal of medicinal chemistry, 2015)
